Data: ChEMBL document CHEMBL4477242, “Synthesis, structure and antimicrobial evaluation of a new gossypol triazole conjugates functionalized with aliphatic chains and benzyloxy groups” (2016)
≈ marks a conversion by molar mass, not a printed value.

Legend:
Rhizopus stolonifer [1] = assay: Antifungal activity against Rhizopus stolonifer ATCC 56227b after 18 hrs by serial microdilution assay; assay type: functional
Procedure, shortened: (§1)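 Fungal strains tested by MIC determination, with miconazole run as the reference antifungal. The two Fusarium oxysporum formae speciales are isolates from plants (cabbage and tomatoes).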

Micrococcus luteus = assay: Antibacterial activity against Micrococcus luteus ATCC 10240 after 18 hrs by serial microdilution assay; assay type: functional; settings: ATCC 10240, 18 h
Staphylococcus aureus [2] = assay: Antibacterial activity against Staphylococcus aureus ATCC 6538 after 18 hrs by serial microdilution assay; assay type: functional; settings: ATCC 6538, 18 h
[3] = Antifungal activity against Fusarium oxysporum f. sp. betae after 18 hrs by serial microdilution assay; assay type: functional; procedure, shortened: as §1
Aspergillus fumigatus = assay: Antifungal activity against Aspergillus fumigatus ATCC 204305 after 18 hrs by serial microdilution assay; assay type: functional; settings: ATCC 204305, 18 h; procedure, shortened: as §1
Streptococcus pneumoniae = assay: Antibacterial activity against Streptococcus pneumoniae ATCC 49619 after 18 hrs by serial microdilution assay; assay type: functional; settings: ATCC 49619, 18 h
[4] = system: Trichophyton mentagrophytes; assay: Antifungal activity against Trichophyton mentagrophytes ATCC 9533 after 18 hrs by serial microdilution assay; assay type: functional; settings: ATCC 9533, 18 h; procedure, shortened: as §1
Bacillus subtilis = assay: Antibacterial activity against Bacillus subtilis […] after 18 hrs by serial microdilution assay; assay type: functional
[5] = system: Staphylococcus epidermidis; assay: Antibacterial activity against Staphylococcus epidermidis ATCC 12228 after 18 hrs by serial microdilution assay; assay type: functional; settings: ATCC 12228, 18 h
Aspergillus brasiliensis = assay: Antifungal activity against Aspergillus brasiliensis ATCC 16404 after 18 hrs by serial microdilution assay; assay type: functional; settings: ATCC 16404, 18 h; procedure, shortened: as §1
[6] = system: Fusarium oxysporum f. sp. lycopersici; assay: Antifungal activity against Fusarium oxysporum f. sp. lycopersici after 18 hrs by serial microdilution assay; assay type: functional; procedure, shortened: as §1
Fusarium acuminatum = assay: Antifungal activity against Fusarium acuminatum ATCC 46651 after 18 hrs by serial microdilution assay; assay type: functional; settings: ATCC 46651, 18 h; procedure, shortened: as §1
Staphylococcus aureus [7] = assay: Antibacterial activity against Staphylococcus aureus ATCC 25923 after 18 hrs by serial microdilution assay; assay type: functional; settings: ATCC 25923, 18 h
[8] = system: Staphylococcus epidermidis; assay: Antibacterial activity against Staphylococcus epidermidis ATCC 49134 after 18 hrs by serial microdilution assay; assay type: functional; settings: ATCC 49134, 18 h
Staphylococcus aureus [9] = assay: Antibacterial activity against methicillin-resistant Staphylococcus aureus 1 after 18 hrs by serial microdilution assay; assay type: functional; settings: Staphylococcus aureus, 1, 18 h
Staphylococcus aureus [10] = assay: Antibacterial activity against methicillin-resistant Staphylococcus aureus 2 after 18 hrs by serial microdilution assay; assay type: functional; settings: Staphylococcus aureus, 2, 18 h
Rhizopus stolonifer [11] = assay: Reduction in ergosterol content in Rhizopus stolonifer ATCC 56227 at 256 microg/ml by HPLC analysis; assay type: functional, organism-based; settings: TDE = time-dependent effect
Procedure, shortened: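 Treated fungal material was derivatised and its ergosterol measured by HPLC from the area of the ergosterol peak at Rt 8.26 min. Content is expressed as mg per 1 g dry fungal mass and followed over incubation time up to 96 h.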

Rhizopus stolonifer [12] = assay: Reduction in ergosterol content in Rhizopus stolonifer ATCC 56227 assessed per gram of dry fungi mass at 256 microg/ml incubated for 24 hrs measured after 24 to 96 hrs by HPLC analysis; assay type: functional
Procedure, shortened: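 Ergosterol was quantified by HPLC in derivatized fungal material from treated cultures, using the peak area at a retention time of 8.26 min. Results are expressed as mg ergosterol per 1 g of dry fungal mass. Content was followed over incubation time, up to 96 h.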

SMILES | MIC (Rhizopus stolonifer [1]) | MIC (Micrococcus luteus) | MIC (Staphylococcus aureus [2]) | MIC [3] | MIC (Aspergillus fumigatus) | MIC (Streptococcus pneumoniae) | MIC [4] | MIC (Bacillus subtilis) | MIC [5] | MIC (Aspergillus brasiliensis) | MIC [6] | MIC (Fusarium acuminatum) | MIC (Staphylococcus aureus [7]) | MIC [8] | MIC (Staphylococcus aureus [9]) | MIC (Staphylococcus aureus [10]) | Activity (Rhizopus stolonifer [11]) | Activity (Rhizopus stolonifer [12])
CCCCc1cn(CCCN/C=C2\C(=O)C(O)=C(C(C)C)c3cc(C)c(-c4c(C)cc5c(c4O)/C(=C/NCCCn4cc(CCCC)nn4)C(=O)C(O)=C5C(C)C)c(O)c32)nn1 | 128 µg/mL (≈ 151 µM) | > 256 µg/mL | > 256 µg/mL | 64 µg/mL (≈ 75.6 µM) | 256 µg/mL (≈ 302 µM) | > 256 µg/mL | 256 µg/mL (≈ 302 µM) | > 256 µg/mL | > 256 µg/mL | 256 µg/mL (≈ 302 µM) | 64 µg/mL (≈ 75.6 µM) | 256 µg/mL (≈ 302 µM) | > 256 µg/mL | > 256 µg/mL | > 256 µg/mL | > 256 µg/mL |  | 
CCCc1cn(CCCN/C=C2\C(=O)C(O)=C(C(C)C)c3cc(C)c(-c4c(C)cc5c(c4O)/C(=C/NCCCn4cc(CCC)nn4)C(=O)C(O)=C5C(C)C)c(O)c32)nn1 |  |  |  | 64 µg/mL (≈ 78.1 µM) |  |  |  |  |  |  | 64 µg/mL (≈ 78.1 µM) |  |  |  |  |  |  | 
Clc1ccc(COC(Cn2ccnc2)c2ccc(Cl)cc2Cl)c(Cl)c1 (stereo unspecified) [MICONAZOLE] |  |  |  | 16 µg/mL (≈ 38.4 µM) |  |  |  |  |  |  | 16 µg/mL (≈ 38.4 µM) |  |  |  |  |  |  | 
Cc1cc2c(c(O)c1-c1c(C)cc3c(c1O)/C(=C/NCCCn1cc(COCc4ccccc4)nn1)C(=O)C(O)=C3C(C)C)/C(=C/NCCCn1cc(COCc3ccccc3)nn1)C(=O)C(O)=C2C(C)C |  |  |  | 16 µg/mL (≈ 16.4 µM) |  |  |  |  |  |  | 16 µg/mL (≈ 16.4 µM) |  |  |  |  |  |  | 
CCCc1cn(CCN/C=C2\C(=O)C(O)=C(C(C)C)c3cc(C)c(-c4c(C)cc5c(c4O)/C(=C/NCCn4cc(CCC)nn4)C(=O)C(O)=C5C(C)C)c(O)c32)nn1 | 128 µg/mL (≈ 162 µM) | > 256 µg/mL | 256 µg/mL (≈ 324 µM) | 64 µg/mL (≈ 80.9 µM) | 256 µg/mL (≈ 324 µM) | 256 µg/mL (≈ 324 µM) | 256 µg/mL (≈ 324 µM) | > 256 µg/mL | 256 µg/mL (≈ 324 µM) | 256 µg/mL (≈ 324 µM) | 64 µg/mL (≈ 80.9 µM) | 256 µg/mL (≈ 324 µM) | 256 µg/mL (≈ 324 µM) | 256 µg/mL (≈ 324 µM) | > 256 µg/mL | > 256 µg/mL |  | 
CCCCc1cn(CCN/C=C2\C(=O)C(O)=C(C(C)C)c3cc(C)c(-c4c(C)cc5c(c4O)/C(=C/NCCn4cc(CCCC)nn4)C(=O)C(O)=C5C(C)C)c(O)c32)nn1 | 128 µg/mL (≈ 156 µM) | > 256 µg/mL | > 256 µg/mL | 64 µg/mL (≈ 78.1 µM) | 256 µg/mL (≈ 313 µM) | > 256 µg/mL | 256 µg/mL (≈ 313 µM) | > 256 µg/mL | > 256 µg/mL | 256 µg/mL (≈ 313 µM) | 64 µg/mL (≈ 78.1 µM) | 256 µg/mL (≈ 313 µM) | > 256 µg/mL | > 256 µg/mL | > 256 µg/mL | > 256 µg/mL |  | 
Cc1cc2c(c(O)c1-c1c(C)cc3c(c1O)/C(=C/NCCn1cc(COCc4ccccc4)nn1)C(=O)C(O)=C3C(C)C)/C(=C/NCCn1cc(COCc3ccccc3)nn1)C(=O)C(O)=C2C(C)C | 64 µg/mL (≈ 67.6 µM) | > 256 µg/mL | > 256 µg/mL | 16 µg/mL (≈ 16.9 µM) | 256 µg/mL (≈ 270 µM) | > 256 µg/mL | 256 µg/mL (≈ 270 µM) | > 256 µg/mL | > 256 µg/mL | 128 µg/mL (≈ 135 µM) | 16 µg/mL (≈ 16.9 µM) | 128 µg/mL (≈ 135 µM) | > 256 µg/mL | > 256 µg/mL | > 256 µg/mL | > 256 µg/mL | Tde | 1 mg
CCCCCc1cn(CCCN/C=C2\C(=O)C(O)=C(C(C)C)c3cc(C)c(-c4c(C)cc5c(c4O)/C(=C/NCCCn4cc(CCCCC)nn4)C(=O)C(O)=C5C(C)C)c(O)c32)nn1 | 128 µg/mL (≈ 146 µM) | > 256 µg/mL | > 256 µg/mL | 64 µg/mL (≈ 73.1 µM) | 256 µg/mL (≈ 293 µM) | > 256 µg/mL | 256 µg/mL (≈ 293 µM) | > 256 µg/mL | > 256 µg/mL | 256 µg/mL (≈ 293 µM) | 64 µg/mL (≈ 73.1 µM) | 256 µg/mL (≈ 293 µM) | > 256 µg/mL | > 256 µg/mL | > 256 µg/mL | > 256 µg/mL |  | 
Cc1cc2c(C(C)C)c(O)c(O)c(C=O)c2c(O)c1-c1c(C)cc2c(C(C)C)c(O)c(O)c(C=O)c2c1O [GOSSYPOL] | 128 µg/mL (≈ 247 µM) | 32 µg/mL (≈ 61.7 µM) | 16 µg/mL (≈ 30.9 µM) | 32 µg/mL (≈ 61.7 µM) | 256 µg/mL (≈ 494 µM) | 16 µg/mL (≈ 30.9 µM) | 128 µg/mL (≈ 247 µM) | 16 µg/mL (≈ 30.9 µM) | 16 µg/mL (≈ 30.9 µM) | 256 µg/mL (≈ 494 µM) | 32 µg/mL (≈ 61.7 µM) | 128 µg/mL (≈ 247 µM) | 16 µg/mL (≈ 30.9 µM) | 16 µg/mL (≈ 30.9 µM) | 16 µg/mL (≈ 30.9 µM) | 16 µg/mL (≈ 30.9 µM) | Tde | 
CCCCCc1cn(CCN/C=C2\C(=O)C(O)=C(C(C)C)c3cc(C)c(-c4c(C)cc5c(c4O)/C(=C/NCCn4cc(CCCCC)nn4)C(=O)C(O)=C5C(C)C)c(O)c32)nn1 | 128 µg/mL (≈ 151 µM) | > 256 µg/mL | > 256 µg/mL | 64 µg/mL (≈ 75.6 µM) | 256 µg/mL (≈ 302 µM) | > 256 µg/mL | 256 µg/mL (≈ 302 µM) | > 256 µg/mL | > 256 µg/mL | 256 µg/mL (≈ 302 µM) | 64 µg/mL (≈ 75.6 µM) | 256 µg/mL (≈ 302 µM) | > 256 µg/mL | > 256 µg/mL | > 256 µg/mL | > 256 µg/mL |  | 
